One block for each compound: values may come before it. The source made the active and inactive calls. No cut-off for these calls is given here.
How the values were obtained:
4T1 [1] = assay: Antitumor activity against mouse 4T1 cells implanted in BALB/c mouse assessed as decrease in lung injury at 5.7 mg/kg,iv administrated once per week for 4 weeks in presence of compound 5b by H and E staining based assay; type: functional, organism-based
How it was run: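 BALB/c mice bearing orthotopic mammary fat pad 4T1 tumors, dosed iv weekly for 4 weeks with saline vehicle as control. Lung sections stained with hematoxylin and eosin and examined by light microscopy at 40× for metastasis, inflammatory infiltration and alveolar wall thickening.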

[2] = Toxicity in BALB/c mouse xenografted with human MDA-MB-231 cells assessed as side effects at 5.7 mg/kg,iv administrated once per week for 3 weeks; type: organism-based; details: in vivo, 504 h
How it was run: (§1)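 Nude BALB/c nu/nu mice received subcutaneous human tumour cells into the right flank. Dosing started at mean tumour volume of 100–120 mm3, iv once weekly for 3 weeks; the taxane arm was an equimolar control. Body weight and overt side effects were monitored. Mean ± SEM, n = 8.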

4T1 [3] = assay: Antitumor activity against mouse 4T1 cells implanted in BALB/c mouse assessed as decrease in spleen MMP2 expression level at 5.7 mg/kg,iv administrated once per week for 4 weeks by western blot assay; type: functional, organism-based
How it was run: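 4T1 cells injected into mammary fat pads of BALB/c mice. Saline vehicle or test article given iv once weekly for 4 weeks. Spleen, lung and tumor lysates immunoblotted for MMP2/MMP9 with β-actin as loading control. Bands averaged over five mice per group, representative of two independent experiments.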

[4] = MRT in mouse tumor implanted with mouse 4T1 cells at 5.7 mg/kg,iv measured upto 72 hrs; type: ADME, organism-based, Neoplasm
[5] = Toxicity in BALB/c mouse xenografted with human NCI-H1975 cells assessed as side effects at 5.7 mg/kg,iv administrated once per week for 3 weeks; type: organism-based; details: in vivo, 504 h; how it was run: as §1
4T1 [6] = assay: Antitumor activity against mouse 4T1 cells implanted in BALB/c mouse assessed as decrease in spleen MDSC cells at 5.7 mg/kg,iv administrated in presence of compound 5b measured after 28 days (reference value: 38%); type: functional; design: scale not given: the % may be the effect or the level left; details: time 28 day
How it was run: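 Splenocytes taken from 4T1 fat-pad tumor-bearing BALB/c mice after 28 days of tumor growth with weekly iv dosing. Cells stained with anti-CD11b PE and anti-Gr-1 FITC, and the Gr-1+CD11b+ percentage scored by flow cytometry. Eight mice per treated group, five naive. Mean ± SEM.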

[7] = MRT in mouse tumor implanted with mouse 4T1 cells at 10 mg/kg,iv measured upto 72 hrs; type: ADME, organism-based, Neoplasm
Cytochrome P450 2C8 = Cytochrome P450 2C8 (Homo sapiens, UniProt P10632); assay: Inhibition of CYP2C8 in human liver microsomes using probe substrate in presence of NADPH; type: ADME, Microsome
[8] = AUC (0-t) in rat at 2 mg/kg,iv measured upto 24 hrs; type: ADME, organism-based; design: dose 2 mg/kg, time < 24 hrs, route iv; details: in vivo
How it was run: (§2)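 Single iv dose: rats 2, 4 or 8 mg/kg by intravenous injection; Beagle dogs 1, 2 or 4 mg/kg by intravenous infusion. Plasma concentration–time data were analysed by sex and pooled. Reported parameters: Cmax, Tmax, AUC0−t, AUC0−∞, MRT0−∞, t1/2, CL, Vss, given as mean ± SD.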

4T1 [9] = assay: Synergistic antitumor activity against mouse 4T1 cells xenografted with BALB/c mouse assessed as decrease in lung metastasis at 10 mg/kg,iv administrated in combination with doxorubicin once per week for 4 weeks; type: functional, organism-based
[10] = Toxicity in Beagle dog assessed as decrease in body temperature at 1 to 4 mg/kg,iv measured after 1 to 4 hrs; type: organism-based, Canis lupus familiaris; details: in vivo, dose lower 1 mg/kg, time lower 1 hrs, dose upper 4 mg/kg, time upper 4 hrs
[11] = AUC (0-infinity) in Beagle dog at 1 mg/kg,iv measured upto 24 hrs; type: ADME, organism-based, Canis lupus familiaris; design: dose 1 mg/kg, time < 24 hrs, route iv; details: in vivo; how it was run: as §2
[12] = AUC (0-infinity) in female rat at 8 mg/kg,iv measured upto 24 hrs; type: ADME, organism-based; design: dose 8 mg/kg, time < 24 hrs, route iv; details: in vivo; how it was run: as §2
4T1 [13] = assay: Antitumor activity against mouse 4T1 cells implanted in BALB/c mouse assessed as decrease in IL-1beta mRNA expression in lung at 20 mg/kg,iv administrated qd for 2 days by qRT-PCR analysis; type: functional, organism-based; details: time 2.0 day
How it was run: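 Day 19 after 4T1 implantation, mice randomised into five groups; iv vehicle or 20 mg/kg plus ip C12-iE-DAP (50 μg/mouse) and MDP (100 μg/mouse) once daily for 2 days; killed after 48 h; lung mRNA for MMP8, MMP9, PROK2, S100A8, S100A9 and IL-1β by qPCR; mean ± SEM.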

4T1 [14] = assay: Antitumor activity against mouse 4T1 cells xenografted with BALB/c mouse assessed as inhibition of tumor growth at 20 mg/kg,iv administrated once per week for 4 weeks; type: functional; details: 4T1, 672 h
How it was run: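 4T1 cells injected into the mammary fat pad of BALB/c mice; iv saline vehicle or 5, 10 or 20 mg/kg once weekly for 4 weeks; body weight, tumour volume, tumour weight, lung metastatic nodule count and metastasis score recorded; n = 10, mean ± SEM, ANOVA and Student's t test.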

[15] = Acute toxicity in Sprague-Dawley rat assessed as maximum tolerated dose at iv administration; type: organism-based; details: in vivo
How it was run: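 Acute toxicity after a single intravenous administration. […] In dogs, an approximate lethal dose range was determined.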

[16] = Clearance in female Beagle dog at 4 mg/kg,iv measured upto 24 hrs; type: ADME, organism-based, Canis lupus familiaris; details: in vivo
How it was run: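 Beagle dogs were given a single iv infusion at 1, 2 or 4 mg/kg. Plasma parent drug and released docetaxel were followed over time. Cmax, Tmax, AUC, MRT, t1/2, CL and Vss were reported by sex and for all dogs combined.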

MCF7 = assay: Antiproliferative activity against human MCF7 cells assessed inhibition of cell growth incubated for 72 hrs by SRB assay; type: functional, cell-based; details: MCF7, 72 h
SF-295 = assay: Antiproliferative activity against human SF-295 cells assessed inhibition of cell growth incubated for 72 hrs by SRB assay; type: functional, cell-based; details: SF-295, 72 h
[17] = MRT (0 to infinity) in female Beagle dog at 1 mg/kg,iv measured upto 24 hrs; type: ADME, organism-based, Canis lupus familiaris; details: in vivo
[18] = AUC (0-infinity) in male rat at 4 mg/kg,iv measured upto 24 hrs; type: ADME, organism-based; design: time < 24 hrs, dose 4 mg/kg, route iv; details: in vivo; how it was run: as §2
[19] = Volume of distribution at steady state in male rat at 2 mg/kg,iv measured upto 24 hrs; type: ADME, organism-based; details: in vivo, read-out: Vdss
[20] = Tmax in male rat at 2 mg/kg,iv measured upto 24 hrs; type: ADME, organism-based; details: in vivo
[21] = Prodrug conversion in mouse plasma implanted with mouse 4T1 cells assessed as Tmax of docetaxel at 4 mg/kg,iv measured upto 72 hrs; type: ADME, organism-based; details: in vivo
[22] = Prodrug conversion in mouse plasma implanted with mouse 4T1 cells assessed as MRT of docetaxel at 4 mg/kg,iv measured upto 72 hrs; type: ADME, organism-based; details: in vivo
[23] = Chronic toxicity in female Beagle dog at 3 to 18 mg/kg,iv administered once per week for 30 days; type: organism-based, Canis lupus familiaris; details: in vivo, 720 h, dose 3-18 mg/kg, time 30 day
How it was run: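 Long-term toxicity: rats given iv 2, 4 or 8 mg/kg and dogs 3, 6 or 18 mg/kg once weekly over 30 days; toxicokinetics recorded; highest non-severely toxic dose determined by sex.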

KM12 = assay: Antiproliferative activity against human KM12 cells assessed inhibition of cell growth incubated for 72 hrs by SRB assay; type: functional, cell-based; details: KM12, 72 h

Cytochrome P450 2C8, sequence (P10632 whole entry): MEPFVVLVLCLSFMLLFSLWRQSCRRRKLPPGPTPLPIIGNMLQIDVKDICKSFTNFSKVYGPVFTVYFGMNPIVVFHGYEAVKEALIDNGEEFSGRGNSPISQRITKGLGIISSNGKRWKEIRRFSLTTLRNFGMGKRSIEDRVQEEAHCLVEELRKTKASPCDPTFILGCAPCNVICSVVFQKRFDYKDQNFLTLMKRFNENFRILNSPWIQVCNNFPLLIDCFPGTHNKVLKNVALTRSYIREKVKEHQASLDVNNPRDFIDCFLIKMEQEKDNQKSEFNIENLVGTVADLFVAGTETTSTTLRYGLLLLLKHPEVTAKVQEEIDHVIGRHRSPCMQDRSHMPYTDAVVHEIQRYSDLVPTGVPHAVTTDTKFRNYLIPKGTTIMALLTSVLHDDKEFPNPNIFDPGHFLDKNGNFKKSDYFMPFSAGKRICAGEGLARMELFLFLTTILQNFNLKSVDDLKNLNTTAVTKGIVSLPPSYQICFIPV

MRT [4]: 73.3 h
SMILES: CC(=O)O[C@@]12CO[C@@H]1C[C@H](O)[C@@]1(C)C(=O)[C@H](O)C3=C(C)[C@@H](OC(=O)[C@H](O)[C@@H](NC(=O)OC(C)(C)C)c4ccccc4)C[C@@](O)([C@@H](OC(=O)c4ccccc4)[C@H]21)C3(C)C [DOCETAXEL ANHYDROUS]
Activity (4T1 [1]): Active
Activity [2]: Non-Toxic
Activity (4T1 [3]): inactive
Activity [5]: Non-Toxic
Activity (4T1 [6]): 32.1%

SMILES: CC(=O)O[C@@]12CO[C@@H]1C[C@H](O)[C@@]1(C)C(=O)[C@H](O)C3=C(C)[C@@H](OC(=O)[C@H](OC(=O)CCC(=O)NCCCC[C@H](NC(=O)CC[C@@H](NC(=O)[C@H](C)NC(=O)/C=C/c4ccc(F)cc4Cl)C(N)=O)C(=O)O)[C@@H](NC(=O)OC(C)(C)C)c4ccccc4)C[C@@](O)([C@@H](OC(=O)c4ccccc4)[C@H]21)C3(C)C
MRT [7]: 132 min
IC50 (Cytochrome P450 2C8): 9970 nM
AUC(0-t) at 24 h [8]: 5200 ng·h/mL
Activity (4T1 [9]): Active
Activity [10]: Non-Toxic
AUC(0-inf) [11]: 1640 ng·h/mL
AUC(0-inf) [12]: 39400 ng·h/mL
Activity (4T1 [13]): Active
inhibition in vivo at 20 mg/kg (4T1 [14]): 57.2%
MTD [15]: 9.4 mg/kg
clearance [16]: 3.85 mL/min/kg
IC50 (MCF7): 16.3 nM
IC50 (SF-295): 16.3 nM
MRT inf [17]: 18.4 min
AUC(0-inf) [18]: 20800 ng·h/mL
Vd [19]: 0.076 L/kg
Tmax [20]: 4.98 min
Tmax [21]: 1.8 min
MRT [22]: 52.8 min
Activity [23]: Non-Toxic
IC50 (KM12): 16.3 nM
